# From ChEMBL document CHEMBL1759840, “2,3-Substituted quinoxalin-6-amine analogs as antiproliferatives: a structure-activity relationship study” (2011)
# Active and inactive are the calls of the source. The calls are words filed in the database; no cut-off is given here.
# Tested on: HeLa
# Test: Induction of apoptosis in human HeLa cells overexpressing Bad3SA assessed as PARP cleavage at 20 uM by Western blotting
# Assay type: functional, cell-based
# Settings: not given
row,SMILES,Activity
1,O=C(Nc1ccc(Br)cc1)Nc1ccc2nc(-c3ccco3)c(-c3ccco3)nc2c1,Active

# Tested on: HeLa
# Test: Induction of apoptosis in human HeLa cells overexpressing Bad3SA assessed as increase in caspase 3/7 activity at 20 uM after 1 hr by luminescence assay
# Assay type: functional, cell-based
# Settings: not given
row,SMILES,Activity
1,O=C(Nc1ccc(Br)cc1)Nc1ccc2nc(-c3ccco3)c(-c3ccco3)nc2c1,Active

# Tested on: A549
# Test: Growth inhibition of human A549 cells at 20 uM after 72 hrs by alamar blue assay
# Assay type: functional
# Settings: not given
# Method in brief: (§1)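 Single-concentration screen at 20 μM with 72 h exposure across a panel of cancer lines: lung A549, pancreatic AsPC1, colon HT29, breast MDA-MB-231, prostate PC3, ovarian SKOV3 and bone U2OS. Growth inhibition read after 72 h.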
row,SMILES,growth inhibition (GI)
1,Cc1ccc(S(=O)(=O)N(c2ccc3nc(-c4ccco4)c(-c4ccco4)nc3c2)S(=O)(=O)c2ccc(C)cc2)cc1,inactive
2,Cc1ccc(S(=O)(=O)c2c(N)ccc3nc(C)c(C)nc23)cc1,inactive
3,Cc1ccc(S(=O)(=O)N(c2ccc3nc(-c4cccs4)c(-c4cccs4)nc3c2)S(=O)(=O)c2ccc(C)cc2)cc1,inactive
4,CC(=O)Nc1ccc2nc(-c3cccs3)c(-c3cccs3)nc2c1,inactive
5,Cc1nc2ccc(NC(=O)Nc3ccccc3)cc2nc1C,inactive
6,Cc1ccc(S(=O)(=O)Nc2ccc3nc(-c4ccccc4)c(-c4ccccc4)nc3c2)cc1,inactive
7,O=C(Nc1ccccc1)Nc1ccc2nc(-c3cccs3)c(-c3cccs3)nc2c1,inactive

# Same assay, conditions: A549, 72 h, read-out: GI
row,SMILES,inhibition of growth at 20 µM
1,O=C(Nc1ccc(Br)cc1)Nc1ccc2nc(-c3ccco3)c(-c3ccco3)nc2c1,> 100%

# Tested on: MDA-MB-231
# Test: Growth inhibition of human MDA-MB-231 cells after 72 hrs by alamar blue assay
# Assay type: functional
# Settings: MDA-MB-231, 72 h
row,SMILES,GI50
1,O=C(Nc1ccc(Br)cc1)Nc1ccc2nc(-c3ccco3)c(-c3ccco3)nc2c1,8.4 µM

# Tested on: PC-3
# Test: Growth inhibition of human PC3 cells after 72 hrs by alamar blue assay
# Assay type: functional
# Settings: PC-3, 72 h
row,SMILES,GI50
1,O=C(Nc1ccc(Br)cc1)Nc1ccc2nc(-c3ccco3)c(-c3ccco3)nc2c1,5.9 µM

# Tested on: A549
# Test: Growth inhibition of human A549 cells after 72 hrs by alamar blue assay
# Assay type: functional
# Settings: A549, 72 h
row,SMILES,GI50
1,O=C(Nc1ccc(Br)cc1)Nc1ccc2nc(-c3ccco3)c(-c3ccco3)nc2c1,6.4 µM

# Tested on: SK-OV-3
# Test: Growth inhibition of human SKOV3 cells at 20 uM after 72 hrs by alamar blue assay
# Assay type: functional
# Settings: not given
# Method in brief: as §1
row,SMILES,growth inhibition (GI)
1,Cc1ccc(S(=O)(=O)N(c2ccc3nc(-c4ccco4)c(-c4ccco4)nc3c2)S(=O)(=O)c2ccc(C)cc2)cc1,inactive
2,Cc1ccc(S(=O)(=O)c2c(N)ccc3nc(C)c(C)nc23)cc1,inactive
3,Cc1ccc(S(=O)(=O)N(c2ccc3nc(-c4cccs4)c(-c4cccs4)nc3c2)S(=O)(=O)c2ccc(C)cc2)cc1,inactive
4,CC(=O)Nc1ccc2nc(-c3cccs3)c(-c3cccs3)nc2c1,inactive
5,Cc1nc2ccc(NC(=O)Nc3ccccc3)cc2nc1C,inactive
6,Cc1ccc(S(=O)(=O)Nc2ccc3nc(-c4ccccc4)c(-c4ccccc4)nc3c2)cc1,inactive
7,O=C(Nc1ccccc1)Nc1ccc2nc(-c3cccs3)c(-c3cccs3)nc2c1,inactive

# Same assay, conditions: SK-OV-3, 72 h, read-out: GI
row,SMILES,inhibition of growth at 20 µM
1,O=C(Nc1ccc(Br)cc1)Nc1ccc2nc(-c3ccco3)c(-c3ccco3)nc2c1,94.9%

# Tested on: HeLa
# Test: Induction of Mcl-1 dependent apoptosis in doxycycline-stimulated human HeLa cells assessed as condensed nuclei for 12 hrs using Hoechst dye
# Assay type: functional, cell-based
# Settings: not given
row,SMILES,Activity
1,O=C(Nc1ccc(Br)cc1)Nc1ccc2nc(-c3ccco3)c(-c3ccco3)nc2c1,Dose-dependent effect

# Tested on: PC-3
# Test: Growth inhibition of human PC3 cells at 20 uM after 72 hrs by alamar blue assay
# Assay type: functional
# Settings: not given
# Method in brief: as §1
row,SMILES,growth inhibition (GI)
1,Cc1ccc(S(=O)(=O)N(c2ccc3nc(-c4ccco4)c(-c4ccco4)nc3c2)S(=O)(=O)c2ccc(C)cc2)cc1,inactive
2,Cc1ccc(S(=O)(=O)c2c(N)ccc3nc(C)c(C)nc23)cc1,inactive
3,Cc1ccc(S(=O)(=O)N(c2ccc3nc(-c4cccs4)c(-c4cccs4)nc3c2)S(=O)(=O)c2ccc(C)cc2)cc1,inactive
4,CC(=O)Nc1ccc2nc(-c3cccs3)c(-c3cccs3)nc2c1,inactive
5,Cc1nc2ccc(NC(=O)Nc3ccccc3)cc2nc1C,inactive
6,Cc1ccc(S(=O)(=O)Nc2ccc3nc(-c4ccccc4)c(-c4ccccc4)nc3c2)cc1,inactive
7,O=C(Nc1ccccc1)Nc1ccc2nc(-c3cccs3)c(-c3cccs3)nc2c1,inactive

# Same assay, conditions: PC-3, 72 h, read-out: GI
row,SMILES,inhibition of growth at 20 µM
1,O=C(Nc1ccc(Br)cc1)Nc1ccc2nc(-c3ccco3)c(-c3ccco3)nc2c1,> 100%

# Tested on: MDA-MB-231
# Test: Induction of apoptosis in human MDA-MB-231 cells assessed as increase in caspase 3/7 activity at 20 uM after 1 hr by luminescence assay
# Assay type: functional, cell-based
# Settings: not given
# Method in brief: (§2)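 Caspase 3/7 induction was followed over time, up to 72 h, in MDA-MB-231 and PC3 cells, with etoposide as positive control.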
row,SMILES,Activity
1,O=C(Nc1ccc(Br)cc1)Nc1ccc2nc(-c3ccco3)c(-c3ccco3)nc2c1,Active

# Tested on: ASPC1
# Test: Growth inhibition of human AsPC1 cells after 72 hrs by alamar blue assay
# Assay type: functional
# Settings: ASPC1, 72 h
row,SMILES,GI50
1,O=C(Nc1ccc(Br)cc1)Nc1ccc2nc(-c3ccco3)c(-c3ccco3)nc2c1,17.3 µM

# Tested on: U2OS
# Test: Growth inhibition of human U2OS cells at 20 uM after 72 hrs by alamar blue assay
# Assay type: functional
# Settings: not given
# Method in brief: as §1
row,SMILES,growth inhibition (GI)
1,Cc1ccc(S(=O)(=O)N(c2ccc3nc(-c4ccco4)c(-c4ccco4)nc3c2)S(=O)(=O)c2ccc(C)cc2)cc1,inactive
2,Cc1ccc(S(=O)(=O)c2c(N)ccc3nc(C)c(C)nc23)cc1,inactive
3,Cc1ccc(S(=O)(=O)N(c2ccc3nc(-c4cccs4)c(-c4cccs4)nc3c2)S(=O)(=O)c2ccc(C)cc2)cc1,inactive
4,CC(=O)Nc1ccc2nc(-c3cccs3)c(-c3cccs3)nc2c1,inactive
5,Cc1nc2ccc(NC(=O)Nc3ccccc3)cc2nc1C,inactive
6,Cc1ccc(S(=O)(=O)Nc2ccc3nc(-c4ccccc4)c(-c4ccccc4)nc3c2)cc1,inactive
7,O=C(Nc1ccccc1)Nc1ccc2nc(-c3cccs3)c(-c3cccs3)nc2c1,inactive

# Same assay, conditions: read-out: GI
row,SMILES,inhibition of growth at 20 µM
1,O=C(Nc1ccc(Br)cc1)Nc1ccc2nc(-c3ccco3)c(-c3ccco3)nc2c1,> 100%

# Tested on: SK-OV-3
# Test: Growth inhibition of human SKOV3 cells after 72 hrs by alamar blue assay
# Assay type: functional
# Settings: SK-OV-3, 72 h
row,SMILES,GI50
1,O=C(Nc1ccc(Br)cc1)Nc1ccc2nc(-c3ccco3)c(-c3ccco3)nc2c1,16.8 µM

# Tested on: PC-3
# Test: Induction of apoptosis in human PC3 cells assessed as increase in caspase 3/7 activity at 20 uM after 1 hr by luminescence assay
# Assay type: functional, cell-based
# Settings: not given
# Method in brief: as §2
row,SMILES,Activity
1,O=C(Nc1ccc(Br)cc1)Nc1ccc2nc(-c3ccco3)c(-c3ccco3)nc2c1,Active

# Tested on: ASPC1
# Test: Growth inhibition of human AsPC1 cells at 20 uM after 72 hrs by alamar blue assay
# Assay type: functional
# Settings: not given
# Method in brief: as §1
row,SMILES,growth inhibition (GI)
1,Cc1ccc(S(=O)(=O)N(c2ccc3nc(-c4ccco4)c(-c4ccco4)nc3c2)S(=O)(=O)c2ccc(C)cc2)cc1,inactive
2,Cc1ccc(S(=O)(=O)c2c(N)ccc3nc(C)c(C)nc23)cc1,inactive
3,Cc1ccc(S(=O)(=O)N(c2ccc3nc(-c4cccs4)c(-c4cccs4)nc3c2)S(=O)(=O)c2ccc(C)cc2)cc1,inactive
4,CC(=O)Nc1ccc2nc(-c3cccs3)c(-c3cccs3)nc2c1,inactive
5,Cc1nc2ccc(NC(=O)Nc3ccccc3)cc2nc1C,inactive
6,Cc1ccc(S(=O)(=O)Nc2ccc3nc(-c4ccccc4)c(-c4ccccc4)nc3c2)cc1,inactive
7,O=C(Nc1ccccc1)Nc1ccc2nc(-c3cccs3)c(-c3cccs3)nc2c1,inactive

# Same assay, conditions: ASPC1, 72 h, read-out: GI
row,SMILES,inhibition of growth at 20 µM
1,O=C(Nc1ccc(Br)cc1)Nc1ccc2nc(-c3ccco3)c(-c3ccco3)nc2c1,> 100%

# Tested on: HT-29
# Test: Growth inhibition of human HT-29 cells at 20 uM after 72 hrs by alamar blue assay
# Assay type: functional
# Settings: not given
# Method in brief: as §1
row,SMILES,growth inhibition (GI)
1,Cc1ccc(S(=O)(=O)N(c2ccc3nc(-c4ccco4)c(-c4ccco4)nc3c2)S(=O)(=O)c2ccc(C)cc2)cc1,inactive
2,Cc1ccc(S(=O)(=O)c2c(N)ccc3nc(C)c(C)nc23)cc1,inactive
3,Cc1ccc(S(=O)(=O)N(c2ccc3nc(-c4cccs4)c(-c4cccs4)nc3c2)S(=O)(=O)c2ccc(C)cc2)cc1,inactive
4,CC(=O)Nc1ccc2nc(-c3cccs3)c(-c3cccs3)nc2c1,inactive
5,Cc1nc2ccc(NC(=O)Nc3ccccc3)cc2nc1C,inactive
6,Cc1ccc(S(=O)(=O)Nc2ccc3nc(-c4ccccc4)c(-c4ccccc4)nc3c2)cc1,inactive
7,O=C(Nc1ccccc1)Nc1ccc2nc(-c3cccs3)c(-c3cccs3)nc2c1,inactive

# Same assay, conditions: HT-29, 72 h, read-out: GI
row,SMILES,inhibition of growth at 20 µM
1,O=C(Nc1ccc(Br)cc1)Nc1ccc2nc(-c3ccco3)c(-c3ccco3)nc2c1,88.6%

# Tested on: HT-29
# Test: Growth inhibition of human HT-29 cells after 72 hrs by alamar blue assay
# Assay type: functional
# Settings: HT-29, 72 h
row,SMILES,GI50
1,O=C(Nc1ccc(Br)cc1)Nc1ccc2nc(-c3ccco3)c(-c3ccco3)nc2c1,12.1 µM

# Tested on: U2OS
# Test: Growth inhibition of human U2OS cells after 72 hrs by alamar blue assay
# Assay type: functional
# Settings: not given
row,SMILES,GI50
1,O=C(Nc1ccc(Br)cc1)Nc1ccc2nc(-c3ccco3)c(-c3ccco3)nc2c1,10.8 µM

# Tested on: MDA-MB-231
# Test: Growth inhibition of human MDA-MB-231 cells at 20 uM after 72 hrs by alamar blue assay
# Assay type: functional
# Settings: not given
# Method in brief: as §1
row,SMILES,growth inhibition (GI)
1,Cc1ccc(S(=O)(=O)N(c2ccc3nc(-c4ccco4)c(-c4ccco4)nc3c2)S(=O)(=O)c2ccc(C)cc2)cc1,inactive
2,Cc1ccc(S(=O)(=O)c2c(N)ccc3nc(C)c(C)nc23)cc1,inactive
3,Cc1ccc(S(=O)(=O)N(c2ccc3nc(-c4cccs4)c(-c4cccs4)nc3c2)S(=O)(=O)c2ccc(C)cc2)cc1,inactive
4,CC(=O)Nc1ccc2nc(-c3cccs3)c(-c3cccs3)nc2c1,inactive
5,Cc1nc2ccc(NC(=O)Nc3ccccc3)cc2nc1C,inactive
6,Cc1ccc(S(=O)(=O)Nc2ccc3nc(-c4ccccc4)c(-c4ccccc4)nc3c2)cc1,inactive
7,O=C(Nc1ccccc1)Nc1ccc2nc(-c3cccs3)c(-c3cccs3)nc2c1,inactive

# Same assay, conditions: MDA-MB-231, 72 h, read-out: GI
row,SMILES,inhibition of growth at 20 µM
1,O=C(Nc1ccc(Br)cc1)Nc1ccc2nc(-c3ccco3)c(-c3ccco3)nc2c1,> 100%
